{"source": "ChEMBL document CHEMBL4402562", "about": "“Discovery of Novel Peptidomimetic Boronate ClpP Inhibitors with Noncanonical Enzyme Mechanism as Potent Virulence Blockers in Vitro and in Vivo” (J Med Chem, 2020)", "key": {"[1]": {"assay": "Induction of hemolysis in sheep erythrocytes by measuring hemoglobin release incubated for 15 mins", "type": "cell-based, Ovis aries, Erythrocyte", "outline": "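Serially diluted compound mixed directly with 2% sheep erythrocytes in 10 mM Tris pH 7.4, 0.9% NaCl. Buffer served as negative and water as positive control. After 1,500 rpm, 15 min spin, released hemoglobin read at 545 nm. Three experiments, triplicate tubes.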"}, "[2]": {"assay": "Cytotoxicity in human HeLa cells assessed as reduction in cell viability incubated for 24 hrs by MTT assay", "type": "cell-based", "outline": "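MTT assay. HeLa (3×10^3 cells) or HepG2 (4×10^3 cells) seeded in DMEM and grown 24 h, then given compound for a further 24 h. Absorbance read at 570 nm against DMSO wells. GI50 from dose-response fit; three experiments, triplicate wells.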"}, "[3]": {"molecular_target": "T1, ATP-dependent Clp protease proteolytic subunit (Staphylococcus aureus (strain NCTC 8325), UniProt Q2G036)", "T1 sequence (Q2G036 whole entry)": "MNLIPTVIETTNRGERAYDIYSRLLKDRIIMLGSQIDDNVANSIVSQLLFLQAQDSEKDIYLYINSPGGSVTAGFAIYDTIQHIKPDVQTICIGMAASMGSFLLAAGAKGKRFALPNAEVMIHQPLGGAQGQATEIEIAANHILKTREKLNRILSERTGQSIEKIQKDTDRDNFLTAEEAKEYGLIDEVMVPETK", "assay": "Binding affinity to N-terminal His6-sumo-tagged full length Staphylococcus aureus ClpP expressed in Escherichia coli […] assessed as shifting of melting peak of SaClpP by differential scanning calorimetry analysis", "outline": "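DSC: 0.5 mg/mL (25 µM) SaClpP with 100 µM compound or two-fold dilution series, RT; scanned 30-90 °C at 1 °C/min, buffer-buffer scan subtracted; Tm from thermogram peak maximum; single run.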"}, "[4]": {"assay": "Inhibition of Staphylococcus aureus ClpXP expressed in Escherichia coli […] using FITC-casein substrate in presence of ATP-regenerating system incubated for 50 mins by fluorescence based assay", "outline": "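3.6 μM SaClpP with 3 μM SaClpX in 25 mM Hepes pH 7.5, 20 mM MgCl2, 30 mM KCl, 0.03% Tween 20, 10% glycerol, 2 mM DTT. ATP regeneration: 4 mM ATP, 20 U/mL creatine kinase, 16 mM creatine phosphate. FITC-casein 0.048 mg/mL, 494/521 nm for 50 min; slope 300–1200 s vs DMSO. Thrice, triplicate wells.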"}, "[5]": {"molecular_target": "20S proteasome (Homo sapiens) (UniProt P49721+P20618+P28074+P28062+P28065+P28072+P25786+P25787+P25788+P25789+P28066+P60900+O14818+Q8TAA3+P40306+A5LHX3+P49720+P28070+Q99436)", "assay": "Inhibition of 20S proteasome (unknown origin) pre-incubated before Suc-LLVY-AM addition and measured after 1 hr by fluorescence based assay", "type": "protein-complex assay"}, "[6]": {"molecular_target": "Coagulation factor X (Homo sapiens) (UniProt P00742)", "sequence (P00742 41-179 limits assumed)": "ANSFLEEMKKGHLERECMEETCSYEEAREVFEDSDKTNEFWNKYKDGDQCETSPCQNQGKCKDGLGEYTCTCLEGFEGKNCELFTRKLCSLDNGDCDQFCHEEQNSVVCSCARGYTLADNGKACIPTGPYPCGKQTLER", "sequence (P00742 235-488 limits assumed)": "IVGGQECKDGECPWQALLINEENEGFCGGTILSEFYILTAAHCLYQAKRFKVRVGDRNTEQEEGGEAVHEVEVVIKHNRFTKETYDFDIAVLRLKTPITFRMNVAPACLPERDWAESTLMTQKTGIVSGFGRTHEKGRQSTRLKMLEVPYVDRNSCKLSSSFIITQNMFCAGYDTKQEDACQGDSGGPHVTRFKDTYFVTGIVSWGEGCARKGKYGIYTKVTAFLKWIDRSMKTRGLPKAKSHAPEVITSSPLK", "assay": "Inhibition of human F10a up to 100 uM pre-incubated for 10 mins before Pefachrome Fxa addition and measured after […] based assay"}, "[7]": {"test_system": "Staphylococcus aureus", "assay": "Inhibition of virulence-related genes expression in methicillin-resistant Staphylococcus aureus ATCC 33591 assessed as reduction in agrB expression at 16 uM by qPCR analysis relative to control", "type": "functional", "outline": "(§1)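 Total RNA from 2×10⁸ CFU treated MRSA by liquid-nitrogen freeze-thaw and TRIzol; qPCR relative to gyrB endogenous control; three experiments, triplicate wells.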"}, "[8]": {"test_system": "Staphylococcus aureus", "assay": "Inhibition of virulence-related genes expression in methicillin-resistant Staphylococcus aureus ATCC 33591 assessed as reduction in hla expression at 4 to 16 uM by qPCR analysis relative to control", "type": "functional, organism-based", "outline": "as §1"}, "[9]": {"test_system": "Staphylococcus aureus", "assay": "(§2) Antivirulence activity against methicillin-resistant Staphylococcus aureus ATCC 33591 infected in BALB/c mouse model of skin abscess assessed as effect on bacterial recovery levels at 1.5 to 3 mg/kg injected into shaved area of skin once daily for 4 days measured after 12 hrs post last dose", "type": "functional, organism-based", "outline": "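Female BALB/c mice, 6-8 weeks, n=5 per group, backs shaved and depilated 1 day before; 50 µL subcutaneous 1.7 × 10⁹ CFU/mL MRSA ATCC 33591. From 6 h post-infection, 40 µL vehicle, vancomycin 3 mg/kg, or compound 1.5 or 3 mg/kg injected at infection site once daily for 4 days; weight recorded daily. Skin homogenised in saline 12 h after last dose, plated on LB agar 37 °C ≥16 h; log10 CFU/abscess; t-test.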"}, "[10]": {"assay": "Toxicity in BALB/c mouse model of skin abscess infected with methicillin-resistant Staphylococcus aureus ATCC 33591 assessed as effect on creatinine levels at 1.5 to 3 mg/kg injected into shaved area of skin once daily for 4 days", "type": "organism-based", "conditions": "in vivo, other, 96 h", "outline": "(§3)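 Infected BALB/c mice (n=5/group) dosed 1.5 or 3 mg/kg into the infected skin once daily for 4 days; blood collected on day 4 and day 14, centrifuged 3,500 rpm 15 min, serum biochemistry analysed.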"}, "[11]": {"assay": "Toxicity in BALB/c mouse model of skin abscess infected with methicillin-resistant Staphylococcus aureus ATCC 33591 assessed as effect on uric acid levels at 1.5 to 3 mg/kg injected into shaved area of skin once daily for 4 days", "type": "organism-based", "conditions": "in vivo, other, 96 h", "outline": "as §3"}, "[12]": {"assay": "Toxicity in BALB/c mouse model of skin abscess infected with methicillin-resistant Staphylococcus aureus ATCC 33591 assessed as effect on total protein levels at 1.5 to 3 mg/kg injected into shaved area of skin once daily for 4 days", "type": "organism-based", "conditions": "in vivo, other, 96 h", "outline": "as §3"}, "[13]": {"assay": "Toxicity in BALB/c mouse model of skin abscess infected with methicillin-resistant Staphylococcus aureus ATCC 33591 assessed as effect on alkaline phosphatase levels at 1.5 to 3 mg/kg injected into shaved area of skin once daily for 4 days", "type": "organism-based", "conditions": "in vivo, other, 96 h", "outline": "as §3"}, "[14]": {"assay": "Toxicity in BALB/c mouse model of skin abscess infected with methicillin-resistant Staphylococcus aureus ATCC 33591 assessed as effect on alanine transaminase levels at 1.5 to 3 mg/kg injected into shaved area of skin once daily for 4 days", "type": "organism-based", "conditions": "in vivo, other, 96 h", "outline": "as §3"}, "[15]": {"test_system": "Staphylococcus aureus", "assay": "as §2, with “reduction in interstitium thickening” for “effect on bacterial recovery levels”, “dose by hematoxylin and eosin staining based optical microscopy” for “dose”", "type": "functional, organism-based", "outline": "(§4)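 Same MRSA ATCC 33591 skin-abscess model in female BALB/c mice (n=5/group), 40 µL compound at 1.5 or 3 mg/kg injected into the infected shaved skin once daily for 4 days. On day 4 infected skin and heart, liver, spleen, lung, kidney fixed in 4% paraformaldehyde, embedded, sectioned, H&E stained and examined by microscopy; PBS-treated uninfected and vehicle controls.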"}, "[16]": {"test_system": "Staphylococcus aureus", "assay": "as §2, with “reduction in kidney histopathological changes” for “effect on bacterial recovery levels”, “dose by hematoxylin and eosin staining based optical microscopy” for “dose”", "type": "functional, organism-based", "outline": "as §4"}}, "note": "The source made the active and inactive calls. No cut-off for these calls is given here."}
{"smiles": "CC(C)C[C@H](NC(=O)[C@H](Cc1c[nH]c2ccccc12)NC(=O)c1cc(Cl)ccc1Cl)B(O)O", "values": [{"measurement": "HC50 at 0.25 h", "setting": "[1]", "result": "> 500", "unit": "µM"}, {"measurement": "GI50 at 24 h", "setting": "[2]", "result": 108, "unit": "µM"}, {"measurement": "EC50", "setting": "[3]", "result": 1.27, "unit": "µM"}, {"measurement": "IC50", "setting": "[4]", "result": 69.6, "unit": "µM"}, {"measurement": "inhibition", "setting": "[5]", "result": "Active"}, {"measurement": "inhibition", "setting": "[6]", "result": "inactive"}, {"measurement": "fold change (FC)", "setting": "[7]", "result": 2}, {"measurement": "inhibition", "setting": "[8]", "result": "Active"}, {"measurement": "Activity", "setting": "[9]", "result": "Active"}, {"measurement": "Activity", "setting": "[10]", "result": "Non-Toxic"}, {"measurement": "Activity", "setting": "[11]", "result": "Non-Toxic"}, {"measurement": "Activity", "setting": "[12]", "result": "Non-Toxic"}, {"measurement": "Activity", "setting": "[13]", "result": "Non-Toxic"}, {"measurement": "Activity", "setting": "[14]", "result": "Non-Toxic"}, {"measurement": "Activity", "setting": "[15]", "result": "Active"}, {"measurement": "Activity", "setting": "[16]", "result": "Active"}]}
